Measurements taken from ChEMBL document CHEMBL1629670, “In vitro activities of retigeric acid B alone and in combination with azole antifungal agents against Candida albicans” (2009).
Values after ≈ are worked out from the molar mass of the structure shown.

Columns and labels:
Type in all cases: functional
Candida albicans [1] = assay: Antifungal activity against Candida albicans CA127 after 48 hrs by broth microdilution method; conditions: CA127, 48 h
Outline: (§1)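 CLSI M27-A2 broth microdilution of clinical isolates in RPMI 1640 buffered to pH 7.0 with 0.165 M MOPS. Final inoculum 0.5 x 10^3 to 2.5 x 10^3 cells/ml, incubated 35°C for 48 h. Growth read as OD490 with background subtracted. MIC taken as the lowest drug concentration giving 80% growth reduction versus drug-free control. Run in triplicate.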

Candida albicans [2] = assay: Antifungal activity against Candida albicans CA137 after 48 hrs by broth microdilution method; conditions: CA137, 48 h; outline: as §1
Candida albicans [3] = assay: Antifungal activity against Candida albicans CA138 after 48 hrs by broth microdilution method; conditions: CA138, 48 h; outline: as §1
Candida albicans [4] = assay: Antifungal activity against Candida albicans CA4 after 48 hrs by broth microdilution method; conditions: CA4, 48 h; outline: as §1
Candida albicans [5] = assay: Antifungal activity against Candida albicans CA135 after 48 hrs by broth microdilution method; conditions: CA135, 48 h; outline: as §1
Candida albicans [6] = assay: Antifungal activity against Candida albicans CA132 after 48 hrs by broth microdilution method; conditions: CA132, 48 h; outline: as §1
Candida albicans [7] = assay: Antifungal activity against Candida albicans CA3 after 48 hrs by broth microdilution method; conditions: CA3, 48 h; outline: as §1
Candida albicans [8] = assay: Antifungal activity against Candida albicans CA1 after 48 hrs by broth microdilution method; conditions: CA1, 48 h; outline: as §1
Candida albicans [9] = assay: Antifungal activity against Candida albicans ATCC 10231 by broth microdilution method
Outline: as §1, with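 “microdilution” for “microdilution of clinical isolates”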

Candida albicans [10] = assay: Antifungal activity against Candida albicans CA10 after 48 hrs by broth microdilution method; conditions: CA10, 48 h; outline: as §1
Candida albicans [11] = assay: Antifungal activity against Candida albicans CA2 after 48 hrs by broth microdilution method; conditions: CA2, 48 h; outline: as §1

For `OC(Cn1cncn1)(Cn1cncn1)c1ccc(F)cc1F` [FLUCONAZOLE], the MIC (Candida albicans [1]) was 1 µg/mL (≈ 3.27 µM), the MIC (Candida albicans [2]) was 64 µg/mL (≈ 209 µM) and the MIC (Candida albicans [3]) was 128 µg/mL (≈ 418 µM). It also gave an MIC (Candida albicans [4]) of 1 µg/mL (≈ 3.27 µM), an MIC (Candida albicans [5]) of 128 µg/mL (≈ 418 µM) and an MIC (Candida albicans [6]) of 0.5 µg/mL (≈ 1.63 µM). For the same molecule, the MIC (Candida albicans [7]) was 0.25 µg/mL (≈ 0.816 µM), the MIC (Candida albicans [8]) was 0.25 µg/mL (≈ 0.816 µM) and the MIC (Candida albicans [9]) was 0.5 µg/mL (≈ 1.63 µM). For the same molecule, the MIC (Candida albicans [10]) was 256 µg/mL (≈ 836 µM) and the MIC (Candida albicans [11]) was 0.5 µg/mL (≈ 1.63 µM).

Molecule `CCC(C)n1ncn(-c2ccc(N3CCN(c4ccc(OCC5COC(Cn6cncn6)(c6ccc(Cl)cc6Cl)O5)cc4)CC3)cc2)c1=O` (stereo unspecified) [ITRACONAZOLE] has an MIC (Candida albicans [1]) of 0.016 µg/mL (≈ 0.0227 µM), an MIC (Candida albicans [2]) of 16 µg/mL (≈ 22.7 µM) and an MIC (Candida albicans [3]) of 64 µg/mL (≈ 90.7 µM). For the same molecule, the MIC (Candida albicans [4]) was 0.031 µg/mL (≈ 0.0439 µM), the MIC (Candida albicans [5]) was 32 µg/mL (≈ 45.3 µM) and the MIC (Candida albicans [6]) was 0.031 µg/mL (≈ 0.0439 µM). The MIC (Candida albicans [7]) was 0.031 µg/mL (≈ 0.0439 µM), the MIC (Candida albicans [8]) was 0.125 µg/mL (≈ 0.177 µM) and the MIC (Candida albicans [10]) was 128 µg/mL (≈ 181 µM). It also gave an MIC (Candida albicans [11]) of 0.125 µg/mL (≈ 0.177 µM).
